Measured values as given in ChEMBL document CHEMBL3045489, “Synthesis, fungicidal activity, and QSAR of a series of 2-dichlorophenyl-3-triazolylpropyl ethers” (J Agric Food Chem, 2000).
Values after ≈ are worked out from the molar mass of the structure shown.

What was measured:
Bipolaris maydis = test: Antifungal activity against Cochliobolus heterostrophus assessed as inhibition of radial growth on potato dextrose; format: functional, organism-based
Summary of the method: (§1)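 Radial growth inhibition on potato dextrose or Czapek agar across 100-0.1 mg L-1. ED50 calculated for each compound.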

Pyrenophora teres = test: Antifungal activity against Pyrenophora teres assessed as inhibition of radial growth on potato dextrose; format: functional, organism-based
Ustilago maydis = test: Antifungal activity against Ustilago maydis assessed as inhibition of radial growth on potato dextrose; format: functional, organism-based; conditions: Mycosarcoma maydis
Oculimacula yallundae = test: Antifungal activity against Oculimacula yallundae assessed as inhibition of radial growth on potato dextrose; format: functional, organism-based; summary of the method: as §1
Podosphaera fuliginea [1] = test: Fungicidal activity against Podosphaera fuliginea inoculated in […] placed in growth room after 24 hr incubation assessed as direct protection after 6 to 10 days; format: functional
Uromyces appendiculatus = test: Fungicidal activity against Uromyces appendiculatus inoculated in Phaseolus vulgaris placed in growth room after 24 hr incubation assessed as direct protection after 6 to 10 days; format: functional
Summary of the method: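 Bean plants grown at 22 ± 1 °C, 80 ± 10% RH. Compound in acetone/water (1:4 v/v) with Tween 20 (0.4 mg mL-1) was sprayed on leaves until moist at 100 to 0.001 mg L-1. One day later leaves were inoculated with U. appendiculatus uredospores (1 × 10^5 spores mL-1), held 24 h at 22 ± 2 °C and 100% RH, then moved to the growth room. Scored at 6, 8 and 10 days as MIC.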

Cercospora beticola = test: Antifungal activity against Cercospora beticola assessed as inhibition of radial growth on potato dextrose; format: functional, organism-based; summary of the method: as §1
Botrytis cinerea = test: Antifungal activity against Botryotinia fuckelianaassessed as inhibition of radial growth on potato dextrose; format: functional, organism-based; summary of the method: as §1
Fusarium graminearum = test: Antifungal activity against Fusarium graminearum assessed as inhibition of radial growth on potato dextrose; format: functional, organism-based; summary of the method: as §1
Podosphaera fuliginea [2] = test: Fungicidal activity against Podosphaera fuliginea inoculated in […] placed in growth room after 24 hr incubation assessed as disease cure after 24 hr of inoculation; format: functional

Row | Compound | EC50 (Bipolaris maydis) [µg/mL] | EC50 (Pyrenophora teres) [µg/mL] | EC50 (Ustilago maydis) [µg/mL] | EC50 (Oculimacula yallundae) [µg/mL] | MIC (Podosphaera fuliginea [1]) [µg/mL] | MIC (Uromyces appendiculatus) [µg/mL] | EC50 (Cercospora beticola) [µg/mL] | EC50 (Botrytis cinerea) [µg/mL] | EC50 (Fusarium graminearum) [µg/mL] | MIC (Podosphaera fuliginea [2]) [µg/mL]
1 | Clc1ccc(C(COCc2ccc3ccccc3c2)Cn2cncn2)c(Cl)c1 (racemic) | 0.15 (≈ 0.364 µM) | 0.25 (≈ 0.606 µM) | 0.18 (≈ 0.437 µM) | 1 (≈ 2.43 µM) | 50 (≈ 121 µM) | 120 (≈ 291 µM) | 0.23 (≈ 0.558 µM) | 2.8 (≈ 6.79 µM) | 130 (≈ 315 µM) | 
2 | Clc1ccc(C(COCc2ccc(-c3ccccc3)cc2)Cn2cncn2)c(Cl)c1 (racemic) | 0.18 (≈ 0.411 µM) | 0.55 (≈ 1.25 µM) | 0.03 (≈ 0.0684 µM) | 0.5 (≈ 1.14 µM) | 10 (≈ 22.8 µM) | 28 (≈ 63.9 µM) | 0.18 (≈ 0.411 µM) | 2.8 (≈ 6.39 µM) | > 200 | 6 (≈ 13.7 µM)
3 | Clc1ccc(C(COCc2cccc(Oc3ccccc3)c2)Cn2cncn2)c(Cl)c1 (racemic) | 150 (≈ 330 µM) | 0.85 (≈ 1.87 µM) | 0.16 (≈ 0.352 µM) | 5 (≈ 11 µM) | 12 (≈ 26.4 µM) | 50 (≈ 110 µM) | 0.14 (≈ 0.308 µM) | 8 (≈ 17.6 µM) | > 200 | 
4 | Clc1ccc(C(COCc2ccc(OCc3ccccc3)cc2)Cn2cncn2)c(Cl)c1 (racemic) | 0.15 (≈ 0.32 µM) | 0.22 (≈ 0.47 µM) | 0.14 (≈ 0.299 µM) | 0.5 (≈ 1.07 µM) | 10 (≈ 21.4 µM) | 35 (≈ 74.7 µM) | 0.2 (≈ 0.427 µM) | 3.5 (≈ 7.47 µM) | > 200 | 
5 | Clc1ccc(C(COCc2ccc(OCc3cccc(OCc4ccccc4)c3)cc2)Cn2cncn2)c(Cl)c1 (racemic) |  | 1.3 (≈ 2.26 µM) | 0.2 (≈ 0.348 µM) | 1.8 (≈ 3.13 µM) |  | 140 (≈ 244 µM) | 0.9 (≈ 1.57 µM) | 25 (≈ 43.5 µM) | > 200 | 
6 | Clc1ccc(C(COCc2ccc(OCc3ccc(OCc4ccccc4)cc3)cc2)Cn2cncn2)c(Cl)c1 (racemic) |  | 0.2 (≈ 0.348 µM) | 0.2 (≈ 0.348 µM) | 0.16 (≈ 0.278 µM) |  | > 100 | 0.18 (≈ 0.313 µM) | 100 (≈ 174 µM) | > 200 | 
7 | Clc1ccc(C(COCc2cccs2)Cn2cncn2)c(Cl)c1 (racemic) | 0.2 (≈ 0.543 µM) | 0.7 (≈ 1.9 µM) | 0.1 (≈ 0.272 µM) | 1.2 (≈ 3.26 µM) | 100 (≈ 272 µM) | 200 (≈ 543 µM) | 0.2 (≈ 0.543 µM) | 2 (≈ 5.43 µM) | 1.5 (≈ 4.07 µM) | 
8 | C=C(C)COCC(Cn1cncn1)c1ccc(Cl)cc1Cl (racemic) | 0.1 (≈ 0.307 µM) | 0.75 (≈ 2.3 µM) | 0.25 (≈ 0.766 µM) | 0.5 (≈ 1.53 µM) | 50 (≈ 153 µM) | 150 (≈ 460 µM) | 0.15 (≈ 0.46 µM) | 1.2 (≈ 3.68 µM) | 13 (≈ 39.8 µM) | 
9 | CC(C)=CCOCC(Cn1cncn1)c1ccc(Cl)cc1Cl (racemic) | 0.13 (≈ 0.382 µM) | 0.5 (≈ 1.47 µM) | 0.22 (≈ 0.647 µM) | 1 (≈ 2.94 µM) | 100 (≈ 294 µM) | 160 (≈ 470 µM) | 0.18 (≈ 0.529 µM) | 0.9 (≈ 2.65 µM) | 40 (≈ 118 µM) | 
10 | C=C(Cl)COCC(Cn1cncn1)c1ccc(Cl)cc1Cl (racemic) |  | 2 (≈ 5.77 µM) | 0.5 (≈ 1.44 µM) | 0.5 (≈ 1.44 µM) |  | > 100 | 0.23 (≈ 0.664 µM) | 0.8 (≈ 2.31 µM) | 12 (≈ 34.6 µM) | 
11 | Clc1ccc(C(COC/C=C/c2ccccc2)Cn2cncn2)c(Cl)c1 (racemic) | 0.18 (≈ 0.464 µM) | 0.47 (≈ 1.21 µM) | 0.1 (≈ 0.258 µM) | 1.3 (≈ 3.35 µM) | 10 (≈ 25.8 µM) | 140 (≈ 361 µM) | 0.2 (≈ 0.515 µM) | 3 (≈ 7.73 µM) | 40 (≈ 103 µM) | 
12 | Clc1ccc(C(COCCCc2ccccc2)Cn2cncn2)c(Cl)c1 (racemic) | 0.19 (≈ 0.487 µM) | 1.3 (≈ 3.33 µM) | 0.15 (≈ 0.384 µM) | 2.3 (≈ 5.89 µM) | 100 (≈ 256 µM) | 200 (≈ 512 µM) | 0.18 (≈ 0.461 µM) | 2.3 (≈ 5.89 µM) | 18 (≈ 46.1 µM) | 
13 | N#CCCOCC(Cn1cncn1)c1ccc(Cl)cc1Cl (racemic) | 8.5 (≈ 26.1 µM) | 32 (≈ 98.4 µM) | 4 (≈ 12.3 µM) | 20 (≈ 61.5 µM) | 60 (≈ 185 µM) | 250 (≈ 769 µM) | 4 (≈ 12.3 µM) | 18 (≈ 55.4 µM) | 32 (≈ 98.4 µM) | 
